# Tests used:
# Type in all cases: functional
# [1] = system: Bacillus subtilis; experiment: Antimicrobial activity against Bacillus subtilis KCTC 1021 after 24 hrs by broth dilution method; details: KCTC 1021, 24 h
# Outline: (§1)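 Twofold serial dilutions in nutrient broth (0.5–512.0 μg/mL) in microtiter plates. An overnight culture was adjusted to 1.5 × 10⁸ cfu/mL against the 0.5 McFarland standard and added to each dilution. Plates were incubated 24 h at 37 °C. MIC was the lowest concentration giving no visible growth (turbidity).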
# [2] = system: Saccharomyces cerevisiae; experiment: Antimicrobial activity against Saccharomyces cerevisiae KCTC 7913 after 48 hrs by broth dilution method; details: KCTC 7913, 48 h
# Outline: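 Yeast maltose broth, with twofold serial dilutions spanning 0.5–512.0 μg/mL in microtiter plates. An overnight yeast culture was adjusted to 1.5 × 10⁸ cfu/mL by the 0.5 McFarland standard and added to each well. Plates were held 48 h at 30 °C. MIC was the lowest concentration without visible turbidity.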
# [3] = system: Escherichia coli; experiment: Antimicrobial activity against Escherichia coli KCTC 1923 after 24 hrs by broth dilution method; details: KCTC 1923, 24 h; outline: as §1
SMILES,MIC [1],MIC [2],MIC [3]
C=C/C=C(\C)CC[C@@H](O)C[C@H](O)CC(=O)OC [IEODOMYCIN A],32 µg/mL,256 µg/mL,32 µg/mL
C=C/C=C(\C)CC[C@@H]1C[C@H](O)CC(=O)O1 [IEODOMYCIN B],32 µg/mL,256 µg/mL,32 µg/mL
C[C@@H](O)CCC/C=C/C=C/[C@@H](O)CC(=O)O [IEODOMYCIN C],32 µg/mL,256 µg/mL,32 µg/mL
C[C@@H](O)CCC/C=C/C=C/C(=O)O [IEODOMYCIN D],32 µg/mL,256 µg/mL,32 µg/mL

# Reference: ChEMBL document CHEMBL1811862, “Ieodomycins A-D, antimicrobial fatty acids from a marine Bacillus sp” (2011)
